Measurements published in article PMC5726523 (Nature chemistry, 2017).
Where a chain is given by its changes, count along the chain named.

How the values were obtained:
K155 of SIN3A [1] = molecular target: T1, K155 of SIN3A (Homo sapiens, UniProt Q96ST3); test: competitive isoTOP-ABPP, SIN3A K155; assay type: binding; conditions: 50 μM, human cancer cell proteomes
T1 sequence (Q96ST3 1-1273): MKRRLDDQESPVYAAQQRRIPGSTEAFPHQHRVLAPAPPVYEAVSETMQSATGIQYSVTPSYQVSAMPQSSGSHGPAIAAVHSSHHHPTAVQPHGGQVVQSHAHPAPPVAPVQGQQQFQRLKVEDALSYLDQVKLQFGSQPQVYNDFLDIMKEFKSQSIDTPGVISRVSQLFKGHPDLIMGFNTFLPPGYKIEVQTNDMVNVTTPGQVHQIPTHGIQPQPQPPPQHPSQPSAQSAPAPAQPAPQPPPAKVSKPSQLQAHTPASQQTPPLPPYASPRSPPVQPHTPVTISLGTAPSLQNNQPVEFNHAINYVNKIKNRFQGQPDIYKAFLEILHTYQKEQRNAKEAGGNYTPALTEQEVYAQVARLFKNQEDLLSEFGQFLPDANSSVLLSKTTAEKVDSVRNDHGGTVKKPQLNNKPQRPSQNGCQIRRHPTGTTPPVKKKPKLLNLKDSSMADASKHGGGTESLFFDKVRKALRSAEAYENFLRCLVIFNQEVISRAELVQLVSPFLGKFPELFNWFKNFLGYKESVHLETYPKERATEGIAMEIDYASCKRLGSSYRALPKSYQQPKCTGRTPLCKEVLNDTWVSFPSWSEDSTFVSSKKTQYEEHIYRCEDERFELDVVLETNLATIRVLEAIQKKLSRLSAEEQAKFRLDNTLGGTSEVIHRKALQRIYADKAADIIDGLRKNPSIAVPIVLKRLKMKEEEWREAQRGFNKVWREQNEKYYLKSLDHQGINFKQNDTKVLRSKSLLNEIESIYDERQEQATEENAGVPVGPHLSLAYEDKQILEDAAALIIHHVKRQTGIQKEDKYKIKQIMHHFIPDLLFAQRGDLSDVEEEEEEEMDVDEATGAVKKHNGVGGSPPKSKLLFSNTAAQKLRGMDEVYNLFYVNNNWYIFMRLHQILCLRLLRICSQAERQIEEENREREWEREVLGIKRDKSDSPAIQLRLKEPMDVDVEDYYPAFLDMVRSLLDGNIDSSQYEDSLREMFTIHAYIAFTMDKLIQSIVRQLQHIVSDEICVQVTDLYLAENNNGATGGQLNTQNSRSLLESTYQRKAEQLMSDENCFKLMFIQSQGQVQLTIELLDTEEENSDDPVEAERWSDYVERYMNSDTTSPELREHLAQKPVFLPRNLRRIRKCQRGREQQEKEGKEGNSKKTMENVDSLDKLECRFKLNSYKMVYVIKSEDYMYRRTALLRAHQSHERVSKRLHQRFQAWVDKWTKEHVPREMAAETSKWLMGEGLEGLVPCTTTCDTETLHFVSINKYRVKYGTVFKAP
Method in brief: (§1)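 Human cancer cell proteomes were pretreated with an amine-reactive electrophilic fragment (50–100 μM) or DMSO, then probe 1 (100 μM). Labeled proteins were CuAAC-conjugated to isotopic TEV-cleavable azide-biotin tags (DMSO heavy, fragment light), combined and analysed by isoTOP-ABPP. R = DMSO/fragment MS1 peak ratio of probe-labeled peptides. R ≥ 4 (≥75% loss of enrichment) defines liganding.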

SIN3A-TGIF2 interaction = molecular target: T2, SIN3A-TGIF2 interaction (Homo sapiens, UniProt Q96ST3); test: co-immunoprecipitation western blot, Flag-SIN3A / Myc-TGIF2; assay type: biochemical; conditions: 50 μM, 1 h
T2 sequence (Q96ST3 1-400): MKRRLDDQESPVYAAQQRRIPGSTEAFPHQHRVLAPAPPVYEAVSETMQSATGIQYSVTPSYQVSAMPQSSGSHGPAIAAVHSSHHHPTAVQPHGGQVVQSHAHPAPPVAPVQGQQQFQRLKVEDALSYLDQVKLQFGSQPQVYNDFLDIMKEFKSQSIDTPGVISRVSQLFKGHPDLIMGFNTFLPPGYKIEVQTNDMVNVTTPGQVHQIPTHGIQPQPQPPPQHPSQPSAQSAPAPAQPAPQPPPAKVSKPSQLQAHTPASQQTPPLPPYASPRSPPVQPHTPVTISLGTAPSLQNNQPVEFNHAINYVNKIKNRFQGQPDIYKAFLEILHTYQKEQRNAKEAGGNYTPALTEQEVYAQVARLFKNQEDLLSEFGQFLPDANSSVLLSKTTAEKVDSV
Method in brief: (§2)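 Flag-SIN3A (a.a. 1-400, WT or K155 mutants) or Flag-GFP was co-expressed in HEK 293T cells with Myc-TGIF1 or Myc-TGIF2. Lysates were treated with DMSO or test compound (50 μM, 1 h), immunoprecipitated and analysed by anti-Myc western blot. Four biological replicates, mean ± SD. Unpaired Student's t-test, WT + compound vs K155R + compound.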

[2] = molecular target: T3, SIN3A K155R-TGIF1 interaction (Homo sapiens, UniProt Q96ST3, K155R); test: co-immunoprecipitation western blot, Flag-SIN3A K155R / Myc-TGIF1; assay type: biochemical; conditions: 50 μM, 1 h
T3 sequence (Q96ST3 1-400 K155R): T2 sequence (Q96ST3 1-400) with K155R
Method in brief: as §2

TGIF2-SIN3A interaction = molecular target: T4, TGIF2-SIN3A interaction (Homo sapiens, UniProt Q96ST3); test: SILAC co-immunoprecipitation-MS proteomics, SIN3A-TGIF2; assay type: biochemical; conditions: 50 μM, 1 h, co-IP MS proteomics
T4 sequence (Q96ST3 1-400): T2 sequence (Q96ST3 1-400)
Method in brief: (§3)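 HEK293T cells were metabolically labeled with isotopically differentiated amino acids. Heavy cells were transfected with Flag-SIN3A and light cells with Flag-GFP. Cells were lysed and anti-Flag immunoprecipitated. Heavy and light IPs were combined, trypsin-digested and run on LC-MS/MS. SIN3A interactors were proteins enriched >five-fold over GFP. Paired comparisons were WT vs K155W-SIN3A, and DMSO vs test compound (50 μM, 1 h) on WT.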

SIN3A-TGIF1 interaction = molecular target: T5, SIN3A-TGIF1 interaction (Homo sapiens, UniProt Q96ST3); test: co-immunoprecipitation western blot, Flag-SIN3A / Myc-TGIF1; assay type: biochemical; conditions: 50 μM, 1 h, anti-Myc blotting
T5 sequence (Q96ST3 1-400): T2 sequence (Q96ST3 1-400)
Method in brief: as §2

K155 of SIN3A [3] = molecular target: T6, K155 of SIN3A (Homo sapiens, UniProt Q96ST3); test: gel-based ABPP, blockade of probe labeling of SIN3A; assay type: binding; conditions: read-out: apparent IC50, blockade of probe labeling of K155, lysates of HEK293T cells expressing Flag-SIN3A a.a. 1-400
T6 sequence (Q96ST3 1-400): T2 sequence (Q96ST3 1-400)

TGIF1-SIN3A interaction = molecular target: T7, TGIF1-SIN3A interaction (Homo sapiens, UniProt Q96ST3); test: SILAC co-immunoprecipitation-MS proteomics, SIN3A-TGIF1; assay type: biochemical; conditions: 50 μM, 1 h, co-IP MS proteomics
T7 sequence (Q96ST3 1-400): T2 sequence (Q96ST3 1-400)
Method in brief: as §3

K35 in transthyretin TTR = K35 in transthyretin TTR (Homo sapiens, UniProt P02766); test: competitive isoTOP-ABPP, TTR K35; assay type: binding; conditions: compared with fragments 29 and 30
Method in brief: as §1

NUDT2 [4] = molecular target: T8, NUDT2 (Homo sapiens, UniProt P50583); test: gel-based ABPP, blockade of probe labeling of NUDT2; assay type: binding; conditions: read-out: apparent IC50, blockade of probe labeling of NUDT2
Method in brief: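 Flag-tagged NUDT2 was recombinantly expressed in HEK 293T cells. Samples were treated with test compound, then a lysine-reactive probe, and analysed by gel-based ABPP. Apparent IC50 is from blockade of probe labeling of the liganded lysine.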

NUDT2 [5] = molecular target: T8, NUDT2; test: NUDT2 substrate assay; assay type: biochemical; conditions: compared with gel-based ABPP IC50 of 2 μM
K89 of NUDT2 = K89 of NUDT2 (Homo sapiens, UniProt P50583); test: competitive isoTOP-ABPP, NUDT2 K89; assay type: binding
Method in brief: as §1

T8 sequence (P50583 whole entry): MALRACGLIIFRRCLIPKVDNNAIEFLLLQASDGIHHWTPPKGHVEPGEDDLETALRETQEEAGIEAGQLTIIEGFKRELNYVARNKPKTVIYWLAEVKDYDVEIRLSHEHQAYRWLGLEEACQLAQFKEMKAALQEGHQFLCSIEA
Chain of K89 of NUDT2 (P50583 whole entry): as above

O=C(Oc1c(F)c(F)c(F)c(F)c1F)c1cc(C(F)(F)F)cc(C(F)(F)F)c1 [fragment 21]
R value (DMSO/fragment) for tryptic peptide containing K155 (K155 of SIN3A [1]): 20
blockade of probe 1 labeling of K155 (K155 of SIN3A [1]): > 95%
effect on co-immunoprecipitation of TGIF2 with SIN3A (SIN3A-TGIF2 interaction): partial blockade
effect on SIN3A-TGIF1 interaction with K155R mutant [2]: conferred resistance
effect on TGIF2-SIN3A interaction (TGIF2-SIN3A interaction): marginal effect
effect on co-immunoprecipitation of TGIF1 with SIN3A (SIN3A-TGIF1 interaction): blocked
IC50 (K155 of SIN3A [3]): 5 µM
effect on TGIF1-SIN3A interaction (TGIF1-SIN3A interaction): strongly blocked

O=C(Oc1ccc([N+](=O)[O-])cc1[N+](=O)[O-])c1cc(C(F)(F)F)cc(C(F)(F)F)c1 [fragment 31]
targeting of K35 of TTR (K35 in transthyretin TTR): preferentially targeted

COC(=O)NC(=NC(=O)OCC1c2ccccc2-c2ccccc21)n1cccn1 [fragment 49]
IC50 (NUDT2 [4]): 2 µM
IC50, inhibition of NUDT2 activity (NUDT2 [5]): equivalent IC50 value
reactivity with K89 of NUDT2 (K89 of NUDT2): preferentially reacting
